# A selection: hits, their analogues and other compounds. The true share with any hit is near 2%.
# Scp-1 inhibitor = inhibitors of human Scp-1 phosphatase. AID 493091. inhibition, % at 20 µM. Recombinant Scp1, phosphopeptide, malachite green phosphate absorbance. Q9GZU7. 340,000 compounds, 0.88% hits;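 active = inhibition above about 50% at 20 µM, limit read from the data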
# Target sequence (Q9GZU7 76-261 limits assumed): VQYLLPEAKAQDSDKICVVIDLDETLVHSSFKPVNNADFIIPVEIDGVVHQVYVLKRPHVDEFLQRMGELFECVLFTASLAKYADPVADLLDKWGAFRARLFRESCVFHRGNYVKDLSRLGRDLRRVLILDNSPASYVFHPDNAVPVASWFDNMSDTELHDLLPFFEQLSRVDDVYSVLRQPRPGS
#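 System: SCP-1 catalytic domain; Reagent: Phospho 17-mer peptide substrate; Doses: one concentration, 20 µM, with 1.0% DMSO; Incubation: 45 min room-temperature reaction, 5 min colour, 30 min stabiliser; Signal: Phosphate-binding colour reagent, absorbance read at 630 nm.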
# CSN deneddyl inh = CSN deneddylation inhibition. Q92905. Purified CSN, SCF-Nedd8-OG deneddylation, fluorescence polarization. inhibition, % at 12.5 µM. 360,000 compounds, 0.38% hits. AID 651999;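 active = pattern-corrected inhibition above about 35%, with an unprinted fluorescence ratio check between 0.5 and 1.5, limit read from the data, passing the limit was not always enough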
#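 test system = HEK293T-derived human Csn5 enzyme | amount = 0.24 nM Csn5 enzyme, final concentration | medium = Tris/NaCl/DTT buffer, pH 7.5 | schedule = 90 min reaction at room temperature | signal = FP | evaluation = inhibition of Csn5 cleavage, % | compound dosing = single dose of 12.5 µM compound with 0.25% DMSO | probe or stimulus = 10 nM SCFSkp2-Nedd8OG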
# SUMO1-SIM PPI = modulators of human SUMO1-mediated protein-protein interactions; SUMO1 binding to a labelled peptide, TR-FRET, 1 h; inhibition, % at 20 µM; 360,000 compounds, 0.33% hits; in the data active = inhibition above about 37%
# Target sequence (P63165 whole entry, looked up): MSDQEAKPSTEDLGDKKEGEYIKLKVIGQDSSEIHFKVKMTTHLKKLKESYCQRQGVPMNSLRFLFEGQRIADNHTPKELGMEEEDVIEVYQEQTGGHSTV
# STEP block = STEP (human) phosphatase inhibition | P54829 | recombinant STEP, OMFP fluorogenic substrate, fluorescence | inhibition, % at 20 µM | 360,000 compounds, 0.25% hits | AID 588621;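 active = inhibition at 20 µM, scaled per plate between control wells, above about 37%, limit read from the data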
#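 Assay system: isolated STEP enzyme / Timing: 20 min at room temperature, dark / Doses: 20 µM, 1% DMSO / Technique: fluorescence intensity, excitation 480 nm, emission 540 nm / Reagent: fluorogenic phosphatase substrate OMFP at 25 µM final / Measure: percent inhibition scaled to no-enzyme and uninhibited-enzyme controls, plate-pattern corrected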
# DNMT1 block = blocks human DNA methyltransferase DNMT1 | P26358 | DNMT1 molecular beacon, Hinp1I cleavage, fluorescence | inhibition (reported as % activation of signal), % at 10 µM | 360,000 compounds, 0.83% hits | AID 588458; in the data active = inhibition above about 50%
# LMPTP inh = LMPTP (human) inhibition; P24666; 360,000 compounds, 0.22% hits; recombinant LMPTP-A, OMFP fluorogenic substrate, fluorescence intensity; inhibition, % at 20 µM; AID 651560;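 active = compounds that cut the enzyme signal by at least half of the control window in the single-dose screen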
# Target sequence (P24666 whole entry, looked up): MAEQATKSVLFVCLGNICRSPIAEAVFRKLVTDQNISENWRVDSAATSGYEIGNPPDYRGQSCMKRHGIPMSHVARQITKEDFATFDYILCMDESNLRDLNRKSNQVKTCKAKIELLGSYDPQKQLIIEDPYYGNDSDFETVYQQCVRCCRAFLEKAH
#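 Buffer or medium: Bis-Tris pH 6.0, DTT, detergent; Assay system: LMPTP-A enzyme; Quantity: 0.625 nM enzyme; Detection: endpoint fluorescence intensity; Times: 50 min dark incubation at room temperature; Controls: substrate-only low control, DMSO enzyme-plus-substrate high control; Doses: single 20 µM dose; Read-out: percent inhibition versus substrate-only and uninhibited controls; Reagent: 400 µM OMFP.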
# Scp-1 conf = confirmation of human Scp-1 phosphatase inhibitors; shares compounds with Scp-1 inhibitor; recombinant SCP-1 catalytic domain, phosphate release, malachite green absorbance; inhibition, % at 20 µM; 2,500 compounds, 61% hits; AID 540281
# MG interference = interferes with malachite green readout, flagging false Scp-1 hits. apparent inhibition (interference), % at 20 µM. Colorimetric interference counterscreen, malachite green absorbance 630 nm. shares compounds with Scp-1 inhibitor. 2,500 tested, under 10 active;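 also: compounds added after enzyme reaction finished so only phosphate colour detection is probed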
# Scp1 DSF = Scp-1 (human) binding by thermal shift; shares compounds with Scp-1 inhibitor; AID 540329; 1,500 compounds, 25% hits; Recombinant SCP1, Sypro Orange thermal shift Tm; thermal shift relative to vanadate control, % at 40 µM;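 active = substances whose mean melting-temperature shift, as a percentage of the reference inhibitor's shift, reaches about 5.3%, limit read from the data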
# A number is an active result; i = inactive; nt = no result given.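 The calls were made as follows, unless noted: active = inhibition of at least 30% at 20 µM; inactive = the rest.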
SMILES,Scp-1 inhibitor,CSN deneddyl inh,SUMO1-SIM PPI,STEP block,DNMT1 block,LMPTP inh,Scp-1 conf,MG interference,others
NN1C(=O)/C(=C2/Sc3ccccc3N2CCCS(=O)(=O)O)SC1=S,84,i,i,i,i,i,73,i,Scp1 DSF=i
O=C(COC(=O)c1ccc(O)cc1O)Nc1ccc2c(c1)OCCO2,i,i,i,i,i,i,nt,nt,
CN1CCN(C(=O)c2ccc(S(=O)(=O)N(C)c3ccccc3)cc2)CC1,nt,i,i,i,i,i,nt,nt,
COc1ccc(CN2CC(C(=O)NCc3ccccn3)CC2=O)cc1 (stereo not drawn),i,i,i,i,i,i,nt,nt,
CC(c1ccccc1)C1OCC(C[N+]2(C)CCCCC2)O1 (stereo not drawn),93.3,i,i,i,i,i,83.0,i,Scp1 DSF=i
CSc1nc(=S)n(-c2cc(C)ccc2C)c(C)c1C(C)=O,i,i,i,i,i,i,nt,nt,
CCOc1ccccc1NC(=O)C(NCC1(N2CCCCC2)CCCCC1)c1ccccc1 (stereo not drawn),65,i,i,i,i,i,i,i,
CCN1C(=NCCOC)N[C@@H](c2cccc(C(F)(F)F)c2)C(C(=O)OC)=C1C,56.1,i,i,i,i,i,i,i,
Cc1ccccc1NC(=O)CSc1n[nH]c(-c2ccccn2)n1,63,i,i,i,i,i,i,i,
COc1ccc(CCC(=O)N2CCN(S(=O)(=O)c3ccc(C)cc3)CC2)cc1,i,i,i,i,i,i,nt,nt,
N#C/C(=C\c1ccc(OC(=O)c2cccs2)cc1)c1nc2ccccc2[nH]1,52,i,i,i,i,i,83,i,Scp1 DSF=i
Cc1nn(C)c(C)c1NC(=O)COc1ccc(Cl)cc1Br,i,i,i,i,i,i,nt,nt,
COc1ccc(C(=O)C2=NN(C(C)=O)CC2c2ccco2)cc1 (stereo not drawn),i,i,i,i,i,i,nt,nt,
O=C(CN1CCN(c2ccc(C(F)(F)F)cn2)CC1)NCc1ccc2c(c1)OCO2,i,i,i,i,i,i,nt,nt,
O=C(OCc1nnc(-c2ccccc2)o1)c1ccc(S(=O)(=O)NCc2ccco2)cc1,52.7,i,i,i,i,i,67.8,i,Scp1 DSF=i
O=C1C(=O)N(CCO)C(c2ccccc2)/C1=C(\O)c1ccccc1 (stereo not drawn),57,i,i,i,i,i,i,i,
CCN1C(=O)[C@H]2[C@H]3CN=C(SCC4CC4)N3[C@@](Cc3ccccc3)(C(=O)OC)[C@H]2C1=O,82,i,i,i,i,i,96,i,Scp1 DSF=i
O=C(NNC(=O)c1ccccc1Br)c1ccc2nc[nH]c2c1,73.4,i,i,i,i,i,66.0,i,Scp1 DSF=i
O=C1CC(N2CCN(c3nc4ccccc4s3)CC2)C(=O)N1Cc1cccs1 (stereo not drawn),i,i,i,i,i,i,nt,nt,
NC(=O)COC(=O)c1ccc(S(=O)(=O)NCc2ccco2)cc1,63.3,i,i,i,i,i,68.9,i,Scp1 DSF=i
O=C1OC(/C=C/c2ccccc2)=NC/1=C/C=C/c1ccccc1,69.8,i,i,i,i,i,i,i,
Cc1cn([C@H]2C[C@H](O)[C@@H](/C=C/C(=O)NCc3ccco3)O2)c(=O)[nH]c1=O,nt,i,i,i,i,i,nt,nt,
Cc1nc2ccccc2c(=O)n1Nc1cccc(Cl)c1,i,i,i,i,i,i,nt,nt,
Cn1c(SCC(=O)NCc2ccco2)nnc1-c1ccc(S(=O)(=O)N2CCOCC2)cc1,65,i,i,i,i,i,49,i,Scp1 DSF=i
CC(=C\C(=O)O)/C(=C/c1ccco1)C(=O)O,i,i,i,i,i,i,nt,nt,
O=C(NCc1ccccc1F)C1CCCN(S(=O)(=O)c2ccc(-n3cnnn3)cc2)C1 (stereo not drawn),i,i,i,i,i,i,nt,nt,
CCOC(=O)c1ccc(NC(=O)CSc2nnc(-c3cccs3)n2CC)cc1,i,i,i,i,i,i,nt,nt,
CCN(CCNC(=O)C1CC(=O)N(CCc2ccccc2)C1)c1ccccc1 (stereo not drawn),i,i,i,i,i,i,i,i,
CCOC(=O)C1=CN(Cc2cccc(F)c2)S(=O)(=O)N(C)C1CCc1ccccc1 (stereo not drawn),i,i,i,i,i,i,nt,nt,

# High-throughput results as filed in PubChem.
